From ChEMBL document CHEMBL4017468, “Synthesis and biological evaluation of pyrimidine derivatives with diverse azabicyclic ether/amine as novel GPR119 agonist” (Bioorg Med Chem Lett, 2017) come the findings set out here.

The first assay deals with T1, Glucose-dependent insulinotropic receptor (Homo sapiens, UniProt Q8TDV5).
T1 sequence (Q8TDV5 whole entry): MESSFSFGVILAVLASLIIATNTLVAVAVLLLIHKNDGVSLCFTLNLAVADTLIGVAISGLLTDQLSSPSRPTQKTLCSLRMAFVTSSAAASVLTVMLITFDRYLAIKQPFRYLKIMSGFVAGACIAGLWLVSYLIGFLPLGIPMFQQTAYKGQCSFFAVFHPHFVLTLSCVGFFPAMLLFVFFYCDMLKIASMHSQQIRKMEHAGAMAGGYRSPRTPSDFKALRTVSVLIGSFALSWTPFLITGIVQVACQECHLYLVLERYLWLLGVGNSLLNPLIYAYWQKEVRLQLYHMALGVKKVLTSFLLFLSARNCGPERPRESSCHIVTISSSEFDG
The assay is described as follows: Agonist activity at human GPR119 expressed in HEK293 cells assessed as increase in cAMP stimulation measured after 60 mins by TR-FRET assay. The assay is classed as functional, cell-based. A digest of the protocol: (§1)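 HEK293 cells seeded at 4×10^3 cells/well, grown 24 h, then transiently transfected with a GPR119 expression plasmid using Lipofectamine/Plus. After 24 h, compounds were added in KRBH buffer with 0.1% BSA and 500 μM IBMX for 60 min at 37 °C. Cells were lysed 10 min at room temperature (50 mM phosphate, 1 M KF, 1.25% Triton X-100, pH 7.0). cAMP was read by HTRF. EC50 was taken as the concentration giving 50% of OEA-stimulated cAMP, and %max as the response relative to maximal OEA effect.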
On to `CC(C)(C)OC(=O)N1CC2CC(Oc3ncnc(Nc4ccc(S(C)(=O)=O)cc4)c3[N+](=O)[O-])C1C2` (stereo unspecified), for which the EC50 worked out at 0.315 µM.

Consider `CC(C)(C)OC(=O)N1CC2CCC1CC2Nc1ncnc(Nc2ccc(S(C)(=O)=O)cc2F)c1[N+](=O)[O-]` (stereo in doubt; 27s) [listing 1 of 2 here], for which the EC50 came out at 0.0053 µM.

As to `CC(C)(C)OC(=O)N1CC2CC(Nc3ncnc(Nc4ccc(S(C)(=O)=O)cc4)c3[N+](=O)[O-])C1C2` (stereo in doubt; 27h) [listing 1 of 2 here], the EC50 is greater than 10 µM. Regarding `CC(C)(C)OC(=O)N1CC2CC1CC2Oc1ncnc(Nc2ccc(S(C)(=O)=O)cc2)c1[N+](=O)[O-]` (stereo unspecified), the EC50 came to 0.11 µM. `CC(C)(C)OC(=O)N1CC2CCC1CC2Oc1ncnc(Nc2ccc(S(C)(=O)=O)cc2F)c1[N+](=O)[O-]` (stereo unspecified): the EC50 was greater than 10 µM.

Take `CC(C)(C)OC(=O)N1CC2CC1CC2Nc1ncnc(Nc2ccc(S(C)(=O)=O)cc2)c1[N+](=O)[O-]` (stereo in doubt; 27l) [listing 1 of 2 here]: the EC50 is greater than 10 µM. Consider `CC(C)(C)OC(=O)N1CC2CC1CC2Nc1ncnc(Nc2ccc(S(C)(=O)=O)cc2F)c1[N+](=O)[O-]` (stereo in doubt; 27k) [listing 1 of 2 here], for which the concentration for a half-maximal effect (EC50) is greater than 10 µM.

Consider `CC(C)(C)OC(=O)N1CC2CC1CC2Nc1ncnc(Nc2ccc(S(C)(=O)=O)cc2F)c1[N+](=O)[O-]` (stereo in doubt; 27i) [listing 1 of 2 here], for which the half-maximal effective concentration (EC50) came to 0.0049 µM. For the molecule `CC(C)(C)OC(=O)N1CC2CC(Nc3ncnc(Nc4ccc(S(C)(=O)=O)cc4)c3[N+](=O)[O-])C1C2` (stereo in doubt; 27f) [listing 1 of 2 here], the EC50 was greater than 1 µM. On the same count and under the same terms, the value for `CC(C)(C)OC(=O)N1CC2CC1CC2Oc1ncnc(Nc2ccc(S(C)(=O)=O)cc2F)c1[N+](=O)[O-]` (stereo unspecified) was 0.0056 µM; that for `CC(C)(C)OC(=O)N1CC2CCC1CC2Nc1ncnc(Nc2ccc(S(C)(=O)=O)cc2)c1[N+](=O)[O-]` (stereo in doubt; 27t) [listing 1 of 2 here] was 0.0064 µM; that for `CC(C)(C)OC(=O)N1CC2CC(Nc3ncnc(Nc4ccc(S(C)(=O)=O)cc4F)c3[N+](=O)[O-])C1C2` (stereo in doubt; 27e) [listing 1 of 2 here] was 0.053 µM. As for `CC(C)(C)OC(=O)N1CC2CCC1CC2Nc1ncnc(Nc2ccc(S(C)(=O)=O)cc2F)c1[N+](=O)[O-]` (stereo in doubt; 27q) [listing 1 of 2 here], the EC50 was found to be 0.0018 µM. Regarding `CC(C)(C)OC(=O)N1CC2CC(Oc3ncnc(Nc4ccc(S(C)(=O)=O)cc4F)c3[N+](=O)[O-])C1C2` (stereo unspecified), the EC50 came out at 0.0777 µM. Same read-out and setting: in the case of `CC(C)(C)OC(=O)N1CC2CC1CC2Nc1ncnc(Nc2ccc(S(C)(=O)=O)cc2)c1[N+](=O)[O-]` (stereo in doubt; 27j) [listing 1 of 2 here] it was 0.0482 µM; in that of `CC(C)(C)OC(=O)N1CC2CC(Nc3ncnc(Nc4ccc(S(C)(=O)=O)cc4F)c3[N+](=O)[O-])C1C2` (stereo in doubt; 27g) [listing 1 of 2 here], 0.236 µM; in that of `CC(C)(C)OC(=O)N1CC2CCC1CC2Oc1ncnc(Nc2ccc(S(C)(=O)=O)cc2)c1[N+](=O)[O-]` (stereo in doubt; 27p) [listing 1 of 2 here], greater than 10 µM. For the molecule `CC(C)(C)OC(=O)N1CC2CCC1CC2Oc1ncnc(Nc2ccc(S(C)(=O)=O)cc2)c1[N+](=O)[O-]` (stereo in doubt; 27n) [listing 1 of 2 here], the EC50 was determined as 0.0031 µM. On the same count and under the same terms, the value for `CC(C)(C)OC(=O)N1CC2CCC1CC2Nc1ncnc(Nc2ccc(S(C)(=O)=O)cc2)c1[N+](=O)[O-]` (stereo in doubt; 27r) [listing 1 of 2 here] was 0.0056 µM; that for `CC(C)(C)OC(=O)N1C[C@@H]2CC[C@@H]1C[C@@H]2Oc1ncnc(Nc2ccc(S(C)(=O)=O)cc2F)c1[N+](=O)[O-]` (relative stereo) was 0.0012 µM.

A further assay addresses T2, Glucose-dependent insulinotropic receptor (Homo sapiens) (UniProt Q8TDV5).
T2 sequence (whole entry): T1 sequence (Q8TDV5 whole entry)
The assay is described as follows: Agonist activity at human GPR119 expressed in HEK293 cells assessed as increase in cAMP stimulation measured after 60 mins by TR-FRET assay relative to oleoylethanolamide. The assay is classed as functional, cell-based. Put shortly: as §1
A general note: TR-FRET usually uses a lanthanide donor and a delayed reading to cut background.
In the case of `CC(C)(C)OC(=O)N1CC2CC(Oc3ncnc(Nc4ccc(S(C)(=O)=O)cc4)c3[N+](=O)[O-])C1C2` (stereo unspecified), the %max came to 58.4%. Take `CC(C)(C)OC(=O)N1CC2CCC1CC2Nc1ncnc(Nc2ccc(S(C)(=O)=O)cc2)c1[N+](=O)[O-]` (stereo in doubt; 27t) [listing 2 of 2 here]: the %max stood at 58.1%. As for `CC(C)(C)OC(=O)N1CC2CC1CC2Nc1ncnc(Nc2ccc(S(C)(=O)=O)cc2)c1[N+](=O)[O-]` (stereo in doubt; 27j) [listing 2 of 2 here], the %max came out at 94.3%. As to `CC(C)(C)OC(=O)N1CC2CC1CC2Oc1ncnc(Nc2ccc(S(C)(=O)=O)cc2)c1[N+](=O)[O-]` (stereo unspecified), the %max came to 101%. For `CC(C)(C)OC(=O)N1CC2CCC1CC2Oc1ncnc(Nc2ccc(S(C)(=O)=O)cc2F)c1[N+](=O)[O-]` (stereo unspecified), the %max worked out at 32.9%. For the molecule `CC(C)(C)OC(=O)N1CC2CCC1CC2Nc1ncnc(Nc2ccc(S(C)(=O)=O)cc2F)c1[N+](=O)[O-]` (stereo in doubt; 27q) [listing 2 of 2 here], the %max is 104%. Turning to `CC(C)(C)OC(=O)N1CC2CC(Nc3ncnc(Nc4ccc(S(C)(=O)=O)cc4F)c3[N+](=O)[O-])C1C2` (stereo in doubt; 27g) [listing 2 of 2 here], the %max was determined as 63.4%. The same measure, in the same setting: the value for `CC(C)(C)OC(=O)N1CC2CC(Nc3ncnc(Nc4ccc(S(C)(=O)=O)cc4F)c3[N+](=O)[O-])C1C2` (stereo in doubt; 27e) [listing 2 of 2 here] was 76.7%; that for `CC(C)(C)OC(=O)N1CC2CC1CC2Nc1ncnc(Nc2ccc(S(C)(=O)=O)cc2F)c1[N+](=O)[O-]` (stereo in doubt; 27i) [listing 2 of 2 here] was 97%; that for `CC(C)(C)OC(=O)N1CC2CC1CC2Oc1ncnc(Nc2ccc(S(C)(=O)=O)cc2F)c1[N+](=O)[O-]` (stereo unspecified) was 86.7%.

For `CC(C)(C)OC(=O)N1CC2CC1CC2Nc1ncnc(Nc2ccc(S(C)(=O)=O)cc2F)c1[N+](=O)[O-]` (stereo in doubt; 27k) [listing 2 of 2 here], the %max was determined as 34.8%. As for `CC(C)(C)OC(=O)N1CC2CCC1CC2Oc1ncnc(Nc2ccc(S(C)(=O)=O)cc2)c1[N+](=O)[O-]` (stereo in doubt; 27p) [listing 2 of 2 here], the %max came out at 44.7%. For `CC(C)(C)OC(=O)N1CC2CC(Nc3ncnc(Nc4ccc(S(C)(=O)=O)cc4)c3[N+](=O)[O-])C1C2` (stereo in doubt; 27f) [listing 2 of 2 here], the %max is 38.9%. On to `CC(C)(C)OC(=O)N1CC2CC(Oc3ncnc(Nc4ccc(S(C)(=O)=O)cc4F)c3[N+](=O)[O-])C1C2` (stereo unspecified), for which the %max is 52.6%.

As to `CC(C)(C)OC(=O)N1CC2CCC1CC2Oc1ncnc(Nc2ccc(S(C)(=O)=O)cc2)c1[N+](=O)[O-]` (stereo in doubt; 27n) [listing 2 of 2 here], the %max is 71.9%. Same read-out and setting: the value for `CCCCCCCC/C=C\CCCCCCCC(=O)NCCO` was 100%; that for `CC(C)(C)OC(=O)N1CC2CCC1CC2Nc1ncnc(Nc2ccc(S(C)(=O)=O)cc2)c1[N+](=O)[O-]` (stereo in doubt; 27r) [listing 2 of 2 here] was 78.9%. As for `CC(C)(C)OC(=O)N1CC2CCC1CC2Nc1ncnc(Nc2ccc(S(C)(=O)=O)cc2F)c1[N+](=O)[O-]` (stereo in doubt; 27s) [listing 2 of 2 here], the %max was found to be 63.2%.

Consider `CC(C)(C)OC(=O)N1C[C@@H]2CC[C@@H]1C[C@@H]2Oc1ncnc(Nc2ccc(S(C)(=O)=O)cc2F)c1[N+](=O)[O-]` (relative stereo), for which the %max was 112%. Same read-out and setting: the value for `CC(C)(C)OC(=O)N1CC2CC(Nc3ncnc(Nc4ccc(S(C)(=O)=O)cc4)c3[N+](=O)[O-])C1C2` (stereo in doubt; 27h) [listing 2 of 2 here] was 21.6%; that for `CC(C)(C)OC(=O)N1CC2CC1CC2Nc1ncnc(Nc2ccc(S(C)(=O)=O)cc2)c1[N+](=O)[O-]` (stereo in doubt; 27l) [listing 2 of 2 here] was 25.1%.

What is called EC50 is the concentration that produces a half-maximal response.
